Source: paper PMC5430754 (Acta Pharmaceutica Sinica. B, 2017)
Read-outs that look alike come from different tables or passages of the source.

Columns and labels:
[1] = molecular target: sucrase (Rattus norvegicus, UniProt P23739); assay: α-glucosidase; type: biochemical; conditions: for Sucrase Inhibition (%): at the concentration of 10^—5 mol/L
[2] = molecular target: T1, porcine pancreatic lipase (Sus scrofa, UniProt P00591); assay: lipase inhibitory activity; type: biochemical; conditions: for Lipase Inhibition (%): at the concentration of 10^—5 mol/L; for inhibition at 10 µM: 1 h, read-out: Lipase Inhibition (%)
T1 sequence (P00591 1-450): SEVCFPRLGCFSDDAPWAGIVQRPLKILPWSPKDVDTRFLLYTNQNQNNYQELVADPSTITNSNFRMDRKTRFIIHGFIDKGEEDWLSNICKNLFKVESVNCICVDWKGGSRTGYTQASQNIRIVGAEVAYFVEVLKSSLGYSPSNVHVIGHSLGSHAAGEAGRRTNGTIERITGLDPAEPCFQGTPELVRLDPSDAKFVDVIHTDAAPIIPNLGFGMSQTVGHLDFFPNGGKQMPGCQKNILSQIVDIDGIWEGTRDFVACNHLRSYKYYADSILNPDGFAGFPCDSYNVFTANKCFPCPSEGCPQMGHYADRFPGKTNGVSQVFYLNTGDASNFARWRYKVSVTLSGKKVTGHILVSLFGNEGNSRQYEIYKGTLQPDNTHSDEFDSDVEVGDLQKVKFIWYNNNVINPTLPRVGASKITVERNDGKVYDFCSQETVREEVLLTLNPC

[3] = test system: maltase; assay: α-glucosidase; type: biochemical, Rat; conditions: for Maltase Inhibition (%): at the concentration of 10^—5 mol/L; for IC50: read-out: Maltase IC50, isolated compounds
How it was run: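 Rat small-intestinal brush-border membrane vesicles, suspended in 0.1 mol/L phosphate buffer pH 6.0, served as the α-glucosidase source. Enzyme, substrate and test compound were incubated in the same buffer for 30 min at 37 °C. The reaction was stopped by heating to 80–85 °C for 3 min. Released glucose was measured by the glucose oxidase method. Triplicates at five concentrations gave IC50 from dose–response curves; % inhibition was measured at 10⁻⁵ mol/L.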

[4] = read-out: Sucrase IC50, isolated compounds

sucrase, sequence (P23739 whole entry): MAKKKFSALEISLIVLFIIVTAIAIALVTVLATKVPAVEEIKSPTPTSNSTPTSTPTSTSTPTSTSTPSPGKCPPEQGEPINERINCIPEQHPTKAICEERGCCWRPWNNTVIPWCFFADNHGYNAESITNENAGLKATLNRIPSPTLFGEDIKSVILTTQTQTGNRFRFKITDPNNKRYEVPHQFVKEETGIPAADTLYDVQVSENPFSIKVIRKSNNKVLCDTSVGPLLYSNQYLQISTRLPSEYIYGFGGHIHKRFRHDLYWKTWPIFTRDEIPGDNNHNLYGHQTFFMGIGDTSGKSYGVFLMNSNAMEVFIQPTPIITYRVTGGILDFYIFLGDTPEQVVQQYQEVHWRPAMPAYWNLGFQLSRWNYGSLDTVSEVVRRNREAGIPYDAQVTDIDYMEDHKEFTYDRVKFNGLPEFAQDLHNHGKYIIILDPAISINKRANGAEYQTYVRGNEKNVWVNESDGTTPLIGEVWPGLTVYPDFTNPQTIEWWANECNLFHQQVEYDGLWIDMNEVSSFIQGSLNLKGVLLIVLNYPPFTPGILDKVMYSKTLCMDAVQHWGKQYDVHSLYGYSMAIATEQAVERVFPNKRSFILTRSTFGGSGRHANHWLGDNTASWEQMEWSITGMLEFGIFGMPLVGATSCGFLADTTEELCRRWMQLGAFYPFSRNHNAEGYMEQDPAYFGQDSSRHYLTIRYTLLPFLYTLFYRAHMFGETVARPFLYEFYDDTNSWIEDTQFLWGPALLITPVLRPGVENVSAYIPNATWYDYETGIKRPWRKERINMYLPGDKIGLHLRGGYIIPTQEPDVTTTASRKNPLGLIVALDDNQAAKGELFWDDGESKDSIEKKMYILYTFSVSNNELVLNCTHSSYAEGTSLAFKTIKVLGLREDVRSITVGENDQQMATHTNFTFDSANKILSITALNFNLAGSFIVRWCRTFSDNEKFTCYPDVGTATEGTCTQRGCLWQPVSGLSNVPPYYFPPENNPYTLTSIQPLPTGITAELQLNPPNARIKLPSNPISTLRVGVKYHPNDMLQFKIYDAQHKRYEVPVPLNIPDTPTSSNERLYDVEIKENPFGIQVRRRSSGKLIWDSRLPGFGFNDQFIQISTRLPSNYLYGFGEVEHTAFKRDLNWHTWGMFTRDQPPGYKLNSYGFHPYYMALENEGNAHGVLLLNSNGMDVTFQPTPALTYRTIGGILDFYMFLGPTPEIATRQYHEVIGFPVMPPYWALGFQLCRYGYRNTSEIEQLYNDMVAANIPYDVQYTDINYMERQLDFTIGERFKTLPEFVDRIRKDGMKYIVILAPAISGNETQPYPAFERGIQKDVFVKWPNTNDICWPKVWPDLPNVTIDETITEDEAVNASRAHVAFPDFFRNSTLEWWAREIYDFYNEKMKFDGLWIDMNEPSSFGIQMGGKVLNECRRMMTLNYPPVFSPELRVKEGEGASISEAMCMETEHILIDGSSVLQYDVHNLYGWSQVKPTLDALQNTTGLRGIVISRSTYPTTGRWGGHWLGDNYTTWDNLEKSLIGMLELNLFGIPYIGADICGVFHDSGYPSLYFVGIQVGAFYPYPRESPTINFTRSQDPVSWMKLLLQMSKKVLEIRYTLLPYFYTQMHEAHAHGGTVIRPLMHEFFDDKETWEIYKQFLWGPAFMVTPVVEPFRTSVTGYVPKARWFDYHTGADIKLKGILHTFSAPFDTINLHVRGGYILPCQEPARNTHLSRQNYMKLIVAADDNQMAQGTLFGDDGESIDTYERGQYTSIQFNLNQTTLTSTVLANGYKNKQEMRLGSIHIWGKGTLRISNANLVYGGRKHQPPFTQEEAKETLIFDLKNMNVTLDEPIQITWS

O=C(/C=C/c1ccc(O)c(O)c1)O[C@@H]1Cc2c(O)cc(O)cc2O[C@@H]1c1ccc(O)c(O)c1 [Compound 3, (–)-epicatechin-3-O-(E)-caffeate]
Sucrase Inhibition (%) [1]: 64.5% | IC50 [1, 4]: 107 µM | Lipase Inhibition (%) [2]: 36.3%

O=C(/C=C/c1ccc(O)cc1)O[C@@H]1Cc2c(O)cc(O)cc2O[C@@H]1c1ccc(O)c(O)c1 [Compound 2, (–)-epicatechin-3-O-(E)-coumarate]
Sucrase Inhibition (%) [1]: 71.3% | IC50 [1, 4]: 62.1 µM | Lipase Inhibition (%) [2]: 41.6%

O=C(/C=C\c1ccc(O)cc1)O[C@@H]1Cc2c(O)cc(O)cc2O[C@@H]1c1ccc(O)c(O)c1 [Compound 1, (–)-epicatechin-3-O-(Z)-coumarate]
Sucrase Inhibition (%) [1]: 45.4% | Maltase Inhibition (%) [3]: 71.8% | IC50 [3]: 49.7 µM | Lipase Inhibition (%) [2]: 42.6%

O=C1c2c(O)cc(O)cc2O[C@H](c2cc(O)c(O)c(O)c2)[C@H]1O [Compound 5, ampelopsin]
IC50 [1]: 74.6 µM | inhibition at 10 µM ([1]; 0.5 h, read-out: Sucrase Inhibition (%)): 90.4% | Maltase Inhibition (%) [3]: 92.0% | IC50 [3]: 200 µM | IC50 [2]: 20.4 µM | inhibition at 10 µM [2]: 92.1%

Oc1cc(O)c2c(c1)O[C@H](c1ccc(O)c(O)c1)[C@H](O)C2 [Compound 6, (–)-epicatechin]
Maltase Inhibition (%) [3]: 48.5% | IC50 [2]: 32.2 µM | inhibition at 10 µM [2]: 70.4%

Oc1cc(O)c2c(c1)O[C@H](c1ccc(O)c(O)c1)[C@@H](O)C2 [Compound 4, (+)-catechin]
Sucrase Inhibition (%) [1]: 21.5% | Maltase Inhibition (%) [3]: 16.1% | Lipase Inhibition (%) [2]: 64.9% | IC50 ([2]; read-out: Lipase IC50, isolated compounds): 39.7 µM
